Article PMC8688301 (Environment international, 2021)
Like-named read-outs stand apart in the source and are kept apart here.

Assays:
[1] = In vitro microsomal incubation, human liver microsomes; conditions: for share of the total TTBP-TAZ metabolite concentrations: metabolite formed from TTBP-TAZ in liver microsome incubations, target screening; for formation of 2,4,6-TBP as a result of biotransformation: human liver microsomes
[2] = human; for share of the total TTBP-TAZ metabolite concentrations: 2 h
[3] = In vitro microsomal incubation, rat liver microsomes; conditions: for formation of 2,4,6-TBP as a result of biotransformation: rat liver microsomes
[4] = animal studies; ref Mörck et al., 2003; cited from earlier work
CAT = test: Hepatic mRNA expression; format: in vivo, Sprague-Dawley rat; conditions: rat liver; 250 mg/kg bw/day by gavage, 7 days; vs control
Outline: (§1)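 Male Sprague-Dawley rats (4 weeks old, 7-day quarantine) were randomised to a corn-oil control or test compound at 250 mg/kg bw/day in corn oil by oral gavage for 7 days, n = 5 per group. Liver was taken at sacrifice. mRNA was measured by quantitative real-time PCR, normalised to β2 microglobulin (B2m), with relative expression by 2−ΔΔCt. Mean ± SE reported; significance at p 0.05.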

RXRγ = test: Hepatic mRNA expression; format: in vivo, Sprague-Dawley rat; conditions: rat liver; 250 mg/kg bw/day by gavage, 7 days; vs control
Outline: as §1

SOD1 = test: Hepatic mRNA expression; format: in vivo, Sprague-Dawley rat; conditions: rat liver; 250 mg/kg bw/day by gavage, 7 days; vs control
Outline: as §1

TSH = test: Hepatic mRNA expression; format: in vivo, Sprague-Dawley rat; conditions: rat liver; 250 mg/kg bw/day by gavage, 7 days; vs control
Outline: as §1

ANGPTL4 = test: Hepatic mRNA expression; format: in vivo, Sprague-Dawley rat; conditions: rat liver; 250 mg/kg bw/day by gavage, 7 days; vs control
Outline: as §1

[5] = rat
[6] = Occurrence of TTBP-TAZ and 2,4,6-TBP in blood and liver of orally exposed rats; design: species or system Sprague-Dawley rat; conditions: in vivo, 250 mg/kg/day
MYC = test: Hepatic mRNA expression; format: in vivo, Sprague-Dawley rat; conditions: rat liver; 250 mg/kg bw/day by gavage, 7 days; compared to the 2,4,6 TBP exposure group
TG = test: Hepatic mRNA expression; format: in vivo, Sprague-Dawley rat; conditions: rat liver; 250 mg/kg bw/day by gavage, 7 days; vs control
Outline: as §1

RXRα = test: Hepatic mRNA expression; format: in vivo, Sprague-Dawley rat; conditions: rat liver; 250 mg/kg bw/day by gavage, 7 days; vs control
Outline: as §1

INFγ = test: Hepatic mRNA expression; format: in vivo, Sprague-Dawley rat; conditions: rat liver; 250 mg/kg bw/day by gavage, 7 days; vs control
Outline: as §1

VEGF = test: Hepatic mRNA expression; format: in vivo, Sprague-Dawley rat; conditions: rat liver; 250 mg/kg bw/day by gavage, 7 days; vs control
Outline: as §1

TNFα = test: Hepatic mRNA expression; format: in vivo, Sprague-Dawley rat; conditions: rat liver; 250 mg/kg bw/day by gavage, 7 days; vs control
Outline: as §1

PLIN = test: Hepatic mRNA expression; format: in vivo, Sprague-Dawley rat; conditions: rat liver; 250 mg/kg bw/day by gavage, 7 days; vs control
AhR = test: Hepatic mRNA expression; format: in vivo, Sprague-Dawley rat; conditions: rat liver; 250 mg/kg bw/day by gavage, 7 days; vs control
Outline: as §1

HIF1α = test: Hepatic mRNA expression; format: in vivo, Sprague-Dawley rat; conditions: rat liver; 250 mg/kg bw/day by gavage, 7 days; vs control
Outline: as §1

LPL = test: Hepatic mRNA expression; format: in vivo, Sprague-Dawley rat; conditions: rat liver; 250 mg/kg bw/day by gavage, 7 days; vs control
Outline: as §1

HOMX1 = test: Hepatic mRNA expression; format: in vivo, Sprague-Dawley rat; conditions: rat liver; 250 mg/kg bw/day by gavage, 7 days; vs control
Outline: as §1

RXRβ = test: Hepatic mRNA expression; format: in vivo, Sprague-Dawley rat; conditions: rat liver; 250 mg/kg bw/day by gavage, 7 days; vs control
Outline: as §1

PXR = test: Hepatic mRNA expression; format: in vivo, Sprague-Dawley rat
AOX1 = test: Hepatic mRNA expression; format: in vivo, Sprague-Dawley rat; conditions: rat liver; 250 mg/kg bw/day by gavage, 7 days; vs control
Outline: as §1

THRβ = test: Hepatic mRNA expression; format: in vivo, Sprague-Dawley rat; conditions: rat liver; 250 mg/kg bw/day by gavage, 7 days; vs control
Outline: as §1

LXR = test: Hepatic mRNA expression; format: in vivo, Sprague-Dawley rat; conditions: rat liver; 250 mg/kg bw/day by gavage, 7 days; vs control
Outline: as §1

IL-6 = test: Hepatic mRNA expression; format: in vivo, Sprague-Dawley rat; conditions: rat liver; 250 mg/kg bw/day by gavage, 7 days; vs control
Outline: as §1

[7] = Relative body, liver and thyroid weights of exposed rats; format: in vivo, Sprague-Dawley rat; conditions: 250 mg/kg bw/day by gavage, 7 days, vs control (Table S2)
PPARδ = test: Hepatic mRNA expression; format: in vivo, Sprague-Dawley rat; conditions: rat liver; 250 mg/kg bw/day by gavage, 7 days; vs control
Outline: as §1

PPARγ = test: Hepatic mRNA expression; format: in vivo, Sprague-Dawley rat; conditions: rat liver; 250 mg/kg bw/day by gavage, 7 days; vs control
Outline: as §1

## Oc1ccc(Br)cc1Br [2,4-DBP, 2,4-dibromophenol]
[1]
  share of the total TTBP-TAZ metabolite concentrations: 0.19%

## Oc1cc(Br)c(Br)cc1Br [2,4,5-TBP, 2,4,5-Tribromophenol]
[2]; pH 7.4
  share of the total TTBP-TAZ metabolite concentrations: 12.6%

## CC(C)(c1cc(Br)c(O)c(Br)c1)c1cc(Br)c(O)c(Br)c1 [TBBPA, tetrabromobisphenol A]
[1]
  formation of 2,4,6-TBP as a result of biotransformation: not formed
[3]
  formation of 2,4,6-TBP as a result of biotransformation: not formed

## Brc1c(Br)c(Br)c(CCc2c(Br)c(Br)c(Br)c(Br)c2Br)c(Br)c1Br [DBDPE, decabromodiphenyl ethane]
[4]
  excreted in feces: 90%
[1]
  formation of 2,4,6-TBP as a result of biotransformation: not formed
[3]
  formation of 2,4,6-TBP as a result of biotransformation: not formed

## Brc1cc(Br)c(Oc2nc(Oc3c(Br)cc(Br)cc3Br)nc(Oc3c(Br)cc(Br)cc3Br)n2)c(Br)c1 [TTBP-TAZ, 2,4,6-tris-(2,4,6-tribromophenoxy)-1,3,5-triazine]
CAT
  CAT mRNA expression: significantly inhibited
RXRγ
  RXRγ mRNA expression: downregulated significantly
SOD1
  SOD1 mRNA expression: significantly inhibited
TSH
  TSH mRNA expression: significantly induced
ANGPTL4
  ANGPTL4 mRNA expression: significantly inhibited
[5]; Sprague-Dawley, pH 7.4
  2,4,6-TBP formation rate: 12.8 µL/min/mg
[5]; microsomes
  In vitro intrinsic clearance rate (CLint), depletion: 5.33 µL/min/mg
[6]; male, Sprague-Dawley, 7 days
  concentration of 2,4,6-TBP in rat blood: 50 ± 14 μg/g lipid weight (lw)
  concentration of 2,4,6-TBP in rat liver: 270 ± 110 μg/g lipid weight (lw)
[6]; rat
  TTBP-TAZ detected in blood samples: no TTBP-TAZ was detected
  TTBP-TAZ detected in liver samples: no TTBP-TAZ was detected
MYC
  MYC mRNA expression: significantly induced
TG
  TG mRNA expression: inhibition
RXRα
  RXRα mRNA expression: downregulated significantly
INFγ
  INFγ mRNA expression: significantly reduced
VEGF
  VEGF mRNA expression: significantly inhibited
TNFα
  TNFα mRNA expression: significantly reduced
[2]; microsomes
  In vitro intrinsic clearance rate (CLint), depletion: 10.3 µL/min/mg
[2]; pH 7.4
  2,4,6-TBP formation rate: 22.3 µL/min/mg
PLIN
  PLIN mRNA expression, fold change: 28 fold
AhR
  AhR mRNA expression, fold change compared to control: 18 fold
HIF1α
  HIF1α mRNA expression: significantly inhibited
LPL
  LPL mRNA expression: significantly inhibited
HOMX1
  HOMX1 mRNA expression: significantly inhibited
RXRβ
  RXRβ mRNA expression: downregulated significantly
[1]; human, liver microsomes, pH 7.4
  half-life: 1.1 h
PXR; rat, in vivo, 250 mg/kg/day
  PXR mRNA expression: downregulated significantly
[3]; Sprague-Dawley, rat, liver microsomes, pH 7.4
  half-life: 2.2 h
AOX1
  AOX1 mRNA expression: significantly inhibited

## COc1c(Br)cc(Br)cc1Br [2,4,6-TBA, 2,4,6-tribromoanisole]
[2]; pH 7.4
  share of the total TTBP-TAZ metabolite concentrations: 0.02%

## Oc1c(Br)cc(Br)cc1Br [2,4,6-TBP, 2,4,6-Tribromophenol]
CAT
  CAT mRNA expression: significantly inhibited
RXRγ
  RXRγ mRNA expression: significantly downregulated
SOD1
  SOD1 mRNA expression: significantly inhibited
TSH
  TSH mRNA expression: significantly induced
THRβ
  THRβ mRNA expression: significantly inhibited
ANGPTL4
  ANGPTL4 mRNA expression: significantly inhibited
LXR
  LXR mRNA expression: significantly downregulated
IL-6
  IL-6 mRNA expression: significantly decreased
RXRα
  RXRα mRNA expression: significantly downregulated
INFγ
  INFγ mRNA expression: significantly decreased
[7]
  relative body, liver, and thyroid weights: No significant difference
VEGF
  VEGF mRNA expression: significantly inhibited
TNFα
  TNFα mRNA expression: significantly decreased
PPARδ
  PPARδ mRNA expression: significantly downregulated
PLIN
  PLIN mRNA expression, fold change: 2.4 fold
HIF1α
  HIF1α mRNA expression: significantly inhibited
LPL
  LPL mRNA expression: significantly inhibited
HOMX1
  HOMX1 mRNA expression: significantly inhibited
RXRβ
  RXRβ mRNA expression: significantly downregulated
[1]
  share of the total TTBP-TAZ metabolite concentrations: 87%
[1]; metabolites of TTBP-TAZ incubation
  concentration ratio of 2,4,6-TBP to 2,4,5-TBP: 6.9
PXR; rat liver, 250 mg/kg bw/day by gavage, 7 days, vs control
  PXR mRNA expression: significantly downregulated
PPARγ
  PPARγ mRNA expression: significantly downregulated
